{
  "source": "ChEMBL document CHEMBL1156765",
  "about": "“Novel organic proteasome inhibitors identified by virtual and in vitro screening” (J Med Chem, 2010)",
  "key": {"[1]": {"species": "Oryctolagus cuniculus", "test": "Inhibition of trypsin-like activity of rabbit 20S proteasome at 100 uM at pH 8 after 15 mins", "procedure,_shortened": "(§1)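 Rabbit 20S proteasome held with inhibitor for 15 min at pH 8, 37 °C. The matching fluorogenic substrate was then added to read the remaining chymotrypsin-like, post-acid or trypsin-like activity. Results are reported as IC50, or as % inhibition at a single inhibitor concentration of 50 or 100 μM.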"}, "[2]": {"test": "Inhibition of chymotrypsin-like activity of rabbit 20S proteasome at pH 8 after 15 mins", "design": "species or system Oryctolagus cuniculus", "procedure,_shortened": "as §1"}, "[3]": {"species": "Oryctolagus cuniculus", "test": "Inhibition of post-acid activity of rabbit 20S proteasome at 50 uM at pH 8 after 15 mins", "procedure,_shortened": "as §1"}, "[4]": {"species": "Oryctolagus cuniculus", "test": "Inhibition of trypsin-like activity of rabbit 20S proteasome at 50 uM at pH 8 after 15 mins", "procedure,_shortened": "as §1"}, "[5]": {"species": "Oryctolagus cuniculus", "test": "Inhibition of post-acid activity of rabbit 20S proteasome at 100 uM at pH 8 after 15 mins", "procedure,_shortened": "as §1"}, "[6]": {"test": "Inhibition of post-acid activity of rabbit 20S proteasome at pH 8 after 15 mins", "design": "species or system Oryctolagus cuniculus", "procedure,_shortened": "as §1"}, "[7]": {"test_system": "HEK293", "test": "Cytotoxicity against human HEK293 cells after 48 hrs by XTT assay", "type": "functional, cell-based", "settings": "HEK293, 48 h"}, "[8]": {"test_system": "HeLa", "test": "Cytotoxicity against human HeLa cells after 48 hrs by XTT assay", "type": "functional, cell-based"}, "[9]": {"test": "Inhibition of trypsin-like activity of rabbit 20S proteasome at pH 8 after 15 mins", "design": "species or system Oryctolagus cuniculus", "procedure,_shortened": "as §1"}, "[10]": {"species": "Oryctolagus cuniculus", "test": "Inhibition of chymotrypsin-like activity of rabbit 20S proteasome at 50 uM at pH 8 after 15 mins", "procedure,_shortened": "as §1"}, "[11]": {"biological_target": "T1, Calpain-1 catalytic subunit (Homo sapiens) (UniProt P07384)", "T1 sequence (whole entry)": "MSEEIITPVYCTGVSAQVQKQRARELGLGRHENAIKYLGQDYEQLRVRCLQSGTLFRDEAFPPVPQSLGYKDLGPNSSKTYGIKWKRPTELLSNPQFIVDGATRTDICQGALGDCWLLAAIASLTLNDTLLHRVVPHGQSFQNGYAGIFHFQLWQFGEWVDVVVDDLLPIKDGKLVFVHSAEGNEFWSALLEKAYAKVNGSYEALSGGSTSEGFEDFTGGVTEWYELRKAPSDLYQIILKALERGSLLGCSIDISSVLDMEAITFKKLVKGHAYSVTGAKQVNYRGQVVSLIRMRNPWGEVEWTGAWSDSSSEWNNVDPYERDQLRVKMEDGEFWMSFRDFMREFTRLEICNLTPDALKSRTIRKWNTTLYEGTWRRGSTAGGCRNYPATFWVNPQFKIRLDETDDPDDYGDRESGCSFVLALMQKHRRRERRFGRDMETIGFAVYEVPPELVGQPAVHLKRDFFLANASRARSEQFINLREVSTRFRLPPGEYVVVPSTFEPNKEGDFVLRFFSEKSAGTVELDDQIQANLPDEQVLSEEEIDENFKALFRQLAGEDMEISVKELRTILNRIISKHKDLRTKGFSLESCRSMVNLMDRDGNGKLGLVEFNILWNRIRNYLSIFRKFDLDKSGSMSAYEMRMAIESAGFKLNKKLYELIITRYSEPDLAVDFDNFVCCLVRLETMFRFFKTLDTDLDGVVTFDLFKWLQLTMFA", "test": "Inhibition of cytosolic calpain 1 at 100 uM at pH 7.2"}, "[12]": {"biological_target": "T1, Calpain-1 catalytic subunit (Homo sapiens)", "test": "Inhibition of cytosolic calpain 1 at 50 uM at pH 7.2"}, "[13]": {"species": "Oryctolagus cuniculus", "test": "Inhibition of chymotrypsin-like activity of rabbit 20S proteasome at 100 uM at pH 8 after 15 mins", "procedure,_shortened": "as §1"}},
  "note": "Calls of active or inactive are those of the source. The rule behind the calls is not given here.",
  "data": [
    {"smiles": "Cc1ccccc1C(=O)Nc1ccc(S(=O)(=O)NCc2ccccc2)cc1", "values": [
      {"measurement": "inhibition", "setting": "[1]", "value": 13, "unit": "%"},
      {"measurement": "IC50", "setting": "[2]", "value": "Not Active"},
      {"measurement": "inhibition", "setting": "[3]", "value": 54, "unit": "%"}
    ]},
    {"smiles": "CCOc1ccc(-c2cc(C(=O)Nc3ccc(S(=O)(=O)NC(C)=O)cc3)c3ccccc3n2)cc1", "values": [
      {"measurement": "IC50", "setting": "[2]", "value": "Not Active"},
      {"measurement": "inhibition", "setting": "[4]", "value": 45, "unit": "%"},
      {"measurement": "inhibition", "setting": "[5]", "value": 42, "unit": "%"}
    ]},
    {"smiles": "Cc1ccc(-c2nnc(Nc3ccccc3)c3ccccc23)cc1S(=O)(=O)NCC1CCCO1", "note": "(stereo not drawn)", "values": [
      {"measurement": "IC50", "setting": "[2]", "value": "Not Active"},
      {"measurement": "inhibition", "setting": "[3]", "value": 52, "unit": "%"}
    ]},
    {"smiles": "COc1ccc(NC(=O)C23CC4CC(C2)CC(c2ccc(C)cc2)(C4)C3)cc1", "values": [
      {"measurement": "IC50", "setting": "[6]; read-out: IC50", "value": 50, "unit": "µM"},
      {"measurement": "IC50", "setting": "[2]; read-out: IC50", "value": 26.2, "unit": "µM"}
    ]},
    {"smiles": "Cc1ccc(-c2nnc(Nc3cccc(O)c3)c3ccccc23)cc1S(=O)(=O)NC(C)(C)C", "values": [
      {"measurement": "EC50", "setting": "[7]", "value": 10.4, "unit": "µM"},
      {"measurement": "IC50", "setting": "[2]; read-out: IC50", "value": 28.3, "unit": "µM"},
      {"measurement": "inhibition", "setting": "[4]", "value": 44, "unit": "%"},
      {"measurement": "inhibition", "setting": "[3]", "value": 29, "unit": "%"}
    ]},
    {"smiles": "CC(=O)NS(=O)(=O)c1ccc(NC(=O)c2cc(-c3ccc(Cl)s3)nc3ccccc23)cc1", "values": [
      {"measurement": "EC50", "setting": "[8]", "value": 100, "unit": "µM"},
      {"measurement": "EC50", "setting": "[7]", "value": 75, "unit": "µM"}
    ]},
    {"smiles": "CC(C)(C)c1ccc(OCC(=O)N2CCN(c3ccc([N+](=O)[O-])cc3)CC2)c(Br)c1", "values": [
      {"measurement": "IC50", "setting": "[2]", "value": "Not Active"},
      {"measurement": "IC50", "setting": "[9]", "value": "Not Active"},
      {"measurement": "inhibition", "setting": "[3]", "value": 49, "unit": "%"}
    ]},
    {"smiles": "COc1ccc(N2CCN(C(=S)Nc3ccc([N+](=O)[O-])cc3)CC2)cc1", "values": [
      {"measurement": "IC50", "setting": "[6]; read-out: IC50", "value": 9, "unit": "µM"},
      {"measurement": "EC50", "setting": "[7]", "value": 50, "unit": "µM"},
      {"measurement": "IC50", "setting": "[2]; read-out: IC50", "value": 10.8, "unit": "µM"}
    ]},
    {"smiles": "CCOC(=O)CNS(=O)(=O)c1cc(-c2nnc(Nc3cccc(O)c3)c3ccccc23)ccc1C", "values": [
      {"measurement": "inhibition", "setting": "[10]", "value": 35, "unit": "%"},
      {"measurement": "IC50", "setting": "[6]; read-out: IC50", "value": 39, "unit": "µM"},
      {"measurement": "EC50", "setting": "[7]", "value": 13.9, "unit": "µM"},
      {"measurement": "inhibition", "setting": "[1]", "value": 63, "unit": "%"}
    ]},
    {"smiles": "C=CCN(CC=C)S(=O)(=O)c1ccc(NC(=O)c2ccc(C(C)(C)C)cc2)cc1", "values": [
      {"measurement": "EC50", "setting": "[8]", "value": 12.3, "unit": "µM"},
      {"measurement": "IC50", "setting": "[6]; read-out: IC50", "value": 10, "unit": "µM"},
      {"measurement": "EC50", "setting": "[7]", "value": 9.7, "unit": "µM"},
      {"measurement": "Activity", "setting": "[11]", "value": "inactive"},
      {"measurement": "IC50", "setting": "[2]; read-out: IC50", "value": 1.9, "unit": "µM"},
      {"measurement": "IC50", "setting": "[9]; read-out: IC50", "value": 4.5, "unit": "µM"},
      {"measurement": "Activity", "setting": "[12]", "value": "inactive"}
    ]},
    {"smiles": "O=C(Nc1ccc(S(=O)(=O)NCc2ccccc2)cc1)c1cc(-c2cccs2)nc2ccccc12", "values": [
      {"measurement": "inhibition", "setting": "[10]", "value": 70.1, "unit": "%"},
      {"measurement": "IC50", "setting": "[6]", "value": "Not Active"}
    ]},
    {"smiles": "CC(C)(C)c1ccc(C(=O)Nc2ccc(S(=O)(=O)N3CCCCCC3)cc2)cc1", "values": [
      {"measurement": "IC50", "setting": "[2]; read-out: IC50", "value": "> 50", "unit": "µM"},
      {"measurement": "inhibition", "setting": "[5]", "value": 63, "unit": "%"}
    ]},
    {"smiles": "COc1ccc(N2CCN(C(=O)COc3ccc(C(C)(C)C)cc3)CC2)c([N+](=O)[O-])c1", "values": [
      {"measurement": "inhibition", "setting": "[10]", "value": 40, "unit": "%"},
      {"measurement": "IC50", "setting": "[6]", "value": "Not Active"}
    ]},
    {"smiles": "CCc1ccc(-c2cc(C(=O)Nc3ccc(S(=O)(=O)NC(C)=O)cc3)c3ccccc3n2)cc1", "values": [
      {"measurement": "IC50", "setting": "[2]", "value": "Not Active"},
      {"measurement": "IC50", "setting": "[9]; read-out: IC50", "value": 25.6, "unit": "µM"},
      {"measurement": "inhibition", "setting": "[5]", "value": 45, "unit": "%"}
    ]},
    {"smiles": "Cc1ccc(-c2nnc(Nc3cccc(O)c3)c3ccccc23)cc1S(=O)(=O)NC(C)(C)CO", "values": [
      {"measurement": "IC50", "setting": "[6]; read-out: IC50", "value": 14.8, "unit": "µM"},
      {"measurement": "IC50", "setting": "[2]; read-out: IC50", "value": 35.4, "unit": "µM"},
      {"measurement": "IC50", "setting": "[9]; read-out: IC50", "value": 67.8, "unit": "µM"}
    ]},
    {"smiles": "CCN(CC)S(=O)(=O)c1ccc(NC(=O)c2ccc(C(C)(C)C)cc2)cc1", "values": [
      {"measurement": "IC50", "setting": "[6]; read-out: IC50", "value": "> 25", "unit": "µM"},
      {"measurement": "inhibition", "setting": "[13]", "value": 87, "unit": "%"}
    ]},
    {"smiles": "COc1ccc(NC(=O)C23CC4CC(C2)CC(C(=O)Nc2ccc(OC)cc2)(C4)C3)cc1", "values": [
      {"measurement": "IC50", "setting": "[6]; read-out: IC50", "value": 12.4, "unit": "µM"},
      {"measurement": "IC50", "setting": "[2]; read-out: IC50", "value": 11.7, "unit": "µM"}
    ]},
    {"smiles": "CCCN(CCC)S(=O)(=O)c1ccc(NC(=O)c2ccc(C(C)(C)C)cc2)cc1", "values": [
      {"measurement": "EC50", "setting": "[8]", "value": 9, "unit": "µM"},
      {"measurement": "IC50", "setting": "[6]; read-out: IC50", "value": 8, "unit": "µM"},
      {"measurement": "EC50", "setting": "[7]", "value": "< 5", "unit": "µM"},
      {"measurement": "Activity", "setting": "[11]", "value": "inactive"},
      {"measurement": "IC50", "setting": "[2]; read-out: IC50", "value": 18.9, "unit": "µM"},
      {"measurement": "Activity", "setting": "[12]", "value": "inactive"}
    ]},
    {"smiles": "CC(C)(C)c1ccc(/C=C/C(=O)N2CCN(c3ccc([N+](=O)[O-])cc3)CC2)cc1", "values": [
      {"measurement": "IC50", "setting": "[2]", "value": "Not Active"},
      {"measurement": "IC50", "setting": "[9]", "value": "Not Active"},
      {"measurement": "inhibition", "setting": "[3]", "value": 52, "unit": "%"}
    ]}
  ]
}
